Our source for the Activity values is ChEMBL document CHEMBL1138488, “Synthesis and biological evaluation of 3,3-difluoropyridine-2,4(1H,3H)-dione and 3-deaza-3-fluorouracil base and nucleoside derivatives” (J Med Chem, 2009).

Each structure is given as a SMILES string. Calls of active or inactive are those of the source. No cut-off for these calls is given here.

Series [1] has as its system Human alphaherpesvirus 3. The experiment in a line: Antiviral activity against thymidine kinase deficient Varicella zoster virus 07/1 infected in human HEL cells assessed as inhibition of virus-induced cytopathic effect at <=100 uM. The format is functional, organism-based. In outline: (§1)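 Confluent cell monolayers were inoculated with 100 CCID₅₀ of virus, and virus was adsorbed for 1 h. Residual virus was then removed and cells were incubated with serial compound concentrations ([…], ... µM). Cytopathicity was scored once it reached completion in untreated virus-infected control cultures.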
For orientation: Cytopathic effects are the visible damage that an infection or toxin causes in cultured cells.

In series [2] the test system is Human alphaherpesvirus 1. Nature of the series: Antiviral activity against acyclovir-resistant […] kinase-deficient HSV1 KOS infected in HEL cells assessed as virus-induced cytopathic effect at <=100 uM. The format is functional, organism-based.
For a further series, the system named is CCRF-CEM. The experiment in a line: Cytostatic activity against human CEM cells at <=500 uM after 3 days by Coulter counting analysis. The note with it: 72 h. The format is cell-based. In outline:
(§2)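 Molt4/C8 or CEM lymphocytes were seeded at 75000 cells per well with varying compound concentrations. Viable cells were counted by Coulter counter after 3 days. CC₅₀ is the concentration inhibiting cell proliferation by 50%.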

Series [3] relates to Moloney murine sarcoma virus. Nature of the series: Antiviral activity against Moloney sarcoma virus replication infected in mouse […] cells assessed as virus-induced transformation of cells at <=100 uM measured on day 6 postinfection. The format is functional, organism-based. Put shortly:
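Murine C3H/3T3 embryo fibroblasts were grown to confluency and infected with Moloney murine sarcoma virus at 75 focus-forming units. Compound concentrations were then added, and virus-induced transformation was examined microscopically at day 6 postinfection.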

For a further series, the system named is Sindbis virus. The experiment in a line: Antiviral activity against Sindbis virus infected in african green monkey Vero cells assessed as inhibition of virus-induced cytopathic effect at <=100 uM. The format is functional, organism-based. Put shortly: as §1
For another series, the system named is Vaccinia virus. The experiment in a line: Antiviral activity against Vaccinia virus infected in HEL cells assessed as inhibition of virus-induced cytopathic effect at <=100 uM. The format is functional, organism-based. The note with it: Orthopoxvirus vaccinia.
Series [4] relates to Vesicular stomatitis virus. Nature of the series: Antiviral activity against Vesicular stomatitis virus infected in human HeLa cells assessed as inhibition of virus-induced cytopathic effect at <=100 uM. The format is functional, organism-based.
In a further series the test system is Coxsackievirus B4. Nature of the series: Antiviral activity against Coxsackievirus B4 infected in human HeLa cells assessed as inhibition of virus-induced cytopathic effect at <=100 uM. The format is functional, organism-based. Put shortly:
as §1

Series [5] relates to Vesicular stomatitis virus. Nature of the series: Antiviral activity against Vesicular stomatitis virus infected in HEL cells assessed as inhibition of virus-induced cytopathic effect at <=100 uM. The format is functional, organism-based.
Series [6] relates to Human alphaherpesvirus 3. The experiment in a line: Antiviral activity against thymidine kinase expressing Varicella zoster virus Oka infected in human HEL cells assessed as inhibition of virus-induced cytopathic effect at <=100 uM. The format is functional, organism-based. Put shortly: as §1
For series [7], the system named is Respiratory syncytial virus. The experiment in a line: Antiviral activity against Respiratory syncytial virus infected in human HeLa cells assessed as inhibition of virus-induced cytopathic effect at <=100 uM. The format is functional, organism-based. Put shortly:
as §1

In the next series the test system is Human alphaherpesvirus 2. The experiment in a line: Antiviral activity against HSV2 strain G infected in HEL cells assessed as virus-induced cytopathic effect at <=100 uM. The format is functional, organism-based.
Series [8] relates to Human immunodeficiency virus 1. Nature of the series: Antiviral activity against HIV1 3B replication in human CEM cells assessed as virus-induced giant cell formation at <=100 uM after 4 days. The format is functional, organism-based. Particulars: CCRF-CEM. Put shortly: (§3)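 CEM cells (~3 × 10⁵ cells/cm³) were infected with 100 CCID₅₀/mL of HIV-1(III_B) or HIV-2(ROD) and seeded into wells containing compound dilutions. After 4 days at 37 °C, virus-induced giant cell formation was examined microscopically.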

Series [9] deals with Mammalian orthoreovirus 3. Nature of the series: Antiviral activity against Reovirus 3 infected in african green monkey Vero cells assessed as inhibition of virus-induced cytopathic effect at <=100 uM. The format is functional, organism-based.
Series [10] in a line: Cytostatic activity against human Molt4/C8 cells at <=500 uM after 3 days by Coulter counting analysis. The format is ADME, cell-based. The note with it: molt-4, 72 h. In outline: as §2
The next series relates to Punta Toro virus. The experiment in a line: Antiviral activity against Punta Toro virus infected in african green monkey Vero cells assessed as inhibition of virus-induced cytopathic effect at <=100 uM. The format is functional, organism-based. In outline:
as §1

Series [11] relates to Human betaherpesvirus 5. The experiment in a line: Antiviral activity against HCMV Davis infected in HEL cells assessed as inhibition of virus-induced cytopathic effect at <=100 uM. The format is functional, organism-based. Put shortly:
as §1

Series [12] deals with Human immunodeficiency virus 2. Nature of the series: Antiviral activity against HIV2 ROD replication in human CEM cells assessed as virus-induced giant cell formation at <=100 uM after 4 days. The format is functional, organism-based. The note with it: CCRF-CEM. Put shortly:
as §3

Series [13] concerns Human alphaherpesvirus 1. Nature of the series: Antiviral activity against HSV1 KOS infected in HEL cells assessed as virus-induced cytopathic effect at <=100 uM. The format is functional, organism-based.
In series [14] the test system is Human betaherpesvirus 5. The experiment in a line: Antiviral activity against HCMV AD169 infected in HEL cells assessed as inhibition of virus-induced cytopathic effect at <=100 uM. The format is functional, organism-based. Put shortly:
as §1

The test system of another series is L1210. The experiment in a line: Cytostatic activity against mouse L1210 cells at <=500 uM after 2 days by Coulter counting analysis. The format is ADME, cell-based. Particulars: l1210, 48 h. In outline:
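Murine leukemia L1210 cells were seeded at 50000 cells per well with varying compound concentrations. Viable cell number was counted by Coulter counter after 2 days.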

A further series has as its system Human respirovirus 3. Nature of the series: Antiviral activity against Parainfluenza virus type 3 infected in african green monkey Vero cells assessed as inhibition of virus-induced cytopathic effect at <=100 uM. The format is functional, organism-based. Put shortly: as §1

For the molecule `CC1(O)C=CN([C@@H]2O[C@H](CO)[C@@H](O)[C@H]2O)C(=O)C1(F)F` (stereo partly specified), the outcome (in the series on Human alphaherpesvirus 3 [1]; with Human alphaherpesvirus 1 [2]; in [3]; with Sindbis virus; in the series with Vaccinia virus; in series [4]) was inactive. For the same molecule, the outcome (in the series on Coxsackievirus B4; in series [5]; in the series with Human alphaherpesvirus 3 [6]; in [7]; in the series with Human alphaherpesvirus 2; in [8]) was inactive. In addition, the outcome (in series [9]; with Punta Toro virus; with Human betaherpesvirus 5 [11]; in series [12]; in the series on Human alphaherpesvirus 1 [13]; in the series on Human betaherpesvirus 5 [14]) was inactive. Further, the outcome in the series on Human respirovirus 3 was inactive. Further, the Activity entry (with CCRF-CEM; in [10]; with L1210) was “Not Active” in each case.
Turning to `C#CC1(O)C=CN([C@H]2C[C@H](O)[C@@H](CO)O2)C(=O)C1(F)F` (stereo partly specified), the outcome (in the series on Human alphaherpesvirus 3 [1]; in the series with Human alphaherpesvirus 1 [2]; in series [3]; in the series with Sindbis virus; in the series on Vaccinia virus; in [4]) was inactive. Further, the result (in the series on Coxsackievirus B4; in [5]; in the series with Human alphaherpesvirus 3 [6]; in series [7]; in the series on Human alphaherpesvirus 2; in series [8]) was inactive. Besides, the result (in series [9]; with Punta Toro virus; in the series on Human betaherpesvirus 5 [11]; in series [12]; in the series on Human alphaherpesvirus 1 [13]; in the series with Human betaherpesvirus 5 [14]) was inactive. The result with Human respirovirus 3 was inactive. The Activity result (in the series with CCRF-CEM; in [10]; in the series on L1210) was “Not Active” in each case.
With `O=c1c(F)c(O)ccn1[C@H]1C[C@H](O)[C@@H](CO)O1`, the result (in the series on Human alphaherpesvirus 3 [1]; in the series on Human alphaherpesvirus 1 [2]; in series [3]; with Sindbis virus; in the series on Vaccinia virus; in series [4]) was inactive. In addition, the result (in the series on Coxsackievirus B4; in [5]; in the series with Human alphaherpesvirus 3 [6]; in series [7]; with Human alphaherpesvirus 2; in series [8]) was inactive. Also, the outcome (in series [9]; in the series on Punta Toro virus; in the series with Human betaherpesvirus 5 [11]; in series [12]; with Human alphaherpesvirus 1 [13]; with Human betaherpesvirus 5 [14]) was inactive. The outcome in the series with Human respirovirus 3 was inactive. Moreover, the Activity result (in the series with CCRF-CEM; in series [10]; in the series with L1210) was “Not Active” each time.
